Measurements as given in paper PMC3098311 (Nature, 2011).
“Also recorded” adds a separate entry of the source. Where a SMILES comes first, the peptide text is derived from it. [ ]: non-standard residue; d: D form. Tyr(3-I) = N[C@@H](Cc1ccc(O)c(I)c1)C(=O)O; Hyp = O=C(O)[C@@H]1C[C@@H](O)CN1

Tests used:
endogenous MPK3 and MPK6 = assay: In-gel kinase assay of MAPK activation in mesophyll protoplasts; format: cell-based, Arabidopsis
pWUS::GUS = pWUS::GUS reporter staining in the SAM; format: in vivo, Arabidopsis; conditions: seedlings grown 8 days with 1 μM peptide
Method in brief: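 pWUS::GUS seedlings were grown 8 days in liquid 0.5× MS/0.5% sucrose with or without 1 μM CLV3p, ΔCLV3p or flg22. They were fixed in 90% cold acetone for 20 min. Seedlings were vacuum-infiltrated with pH 7.0 phosphate buffer containing ferro/ferricyanide, Triton X-100, EDTA and 1 mM X-Gluc, then held 3 h at 37°C. Samples were dehydrated to 70% ethanol and imaged under a stereomicroscope.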

FRK1, WRKY29 and WRKY30 = assay: qRT-PCR of flg22 early marker genes in protoplasts; format: cell-based, Arabidopsis; conditions: peptides for 1 h, 1 μM CLV3p, 1 μM CLE40p, n=3
Method in brief: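 Mesophyll protoplasts were treated with peptides for 1 h. Total RNA was extracted with TRIzol, and cDNA was made from 1 μg RNA with M-MLV reverse transcriptase. SYBR green real-time PCR followed, with ACT2 as the control gene.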

SAM = assay: Assay for CLV3p-mediated SAM arrest; format: in vivo, Arabidopsis; conditions: 1 μM peptide in liquid medium
Method in brief: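 Col-0 and fls2 seeds, twenty per dish, grown in liquid 0.5× MS with 0.5% sucrose (pH 5.8), with or without 1 μM CLV3p. SAMs were cut, fixed overnight at 4°C in 4% paraformaldehyde/4% DMSO, eosin-stained and paraffin-embedded. Sections of 8 μm were Giemsa-stained (0.1%, 5 min) and imaged by light microscopy.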

Arabidopsis seedlings = assay: Seedling growth inhibition analysis; format: in vivo; conditions: for root growth: WT seedlings, flg22 1, 10 nM, CLV3p 1 μM or CLE40p 1 μM
Method in brief: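 Col-0, fls2, Ler, fls2-24 and clv2-1 seedlings were grown in 6-well plates in liquid 0.5× MS, 0.5% sucrose, pH 5.8. Treatment was flg22 (1, 10 nM) or CLV3p (1 μM), and growth was assessed after 6 or 8 days.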

FLS2 [1] = molecular target: T1, FLS2 (Arabidopsis thaliana, UniProt Q9FL28); assay: Binding competition analysis with unlabeled peptides; conditions: unlabeled peptide; ^125I-Tyr-CLV3p 1 nM; 30 min on ice; non-specific binding with 10 μM unlabeled Tyr-CLV3p; n=3
Method in brief: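 FLS2-HA expressed for 6 h in fls2 mesophyll protoplasts (2.5 × 10^5 cells); pellet from vortexed, iced and 10,000 ×g-spun extract in 25 mM MES/KOH pH 5.8, 3 mM MgCl2, 10 mM NaCl (50 μg protein). Incubated 30 min on ice with 100 fmol 125I-Tyr-CLV3p ± unlabeled competitor; blocked glass-fibre filtration, cold wash, gamma counting; specific = total − nonspecific (10–20 μM unlabeled); non-linear regression.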

FLS2-BAK1 interaction = FLS2-BAK1 interaction (Arabidopsis thaliana, UniProt Q94F62+Q9FL28); assay: FLS2-BAK1 interaction by co-IP in protoplasts; format: cell-based; conditions: for block of flg22- and CLV3p-triggered FLS2-BAK1 interaction: antagonist peptide at 50 μM
Method in brief: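 Mesophyll protoplasts came from 4-week soil-grown plants (23°C, 12 h/12 h). They were co-transfected with FLS2-HA and BAK1-FLAG and incubated for 6 h at room temperature. Cells were then exposed to flg22 (1, 10 nM), CLV3p (1 μM) or CLE40p (1 μM) for 10 min. Complexes were immunoprecipitated with anti-FLAG and detected with anti-HA on immunoblot.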

[2] = tested on: FRK1, WRKY29, WRKY30, MYB15, MYB51 and PEP3; assay: qRT-PCR of immune marker genes in isolated SAM tissues; format: in vivo, Arabidopsis; conditions: n=3
WUS = assay: qRT-PCR of WUS in isolated SAM tissues; format: in vivo, Arabidopsis; conditions: 1 μM CLV3p for 1 h; WT and mutant seedlings; n=3
Method in brief: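 Seedlings grew 8 days in liquid 0.5× MS, 0.5% sucrose, pH 5.8, then got 1 h peptide treatment (1 nM or 1 μM). SAM tissues were harvested after snap-freezing in liquid nitrogen, and RNA was TRIzol-extracted. SYBR Green real-time qRT-PCR used ACT2 as the control gene.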

FLS2 [3] = molecular target: T1, FLS2; assay: Direct binding assay, saturation and specific binding of ^125I-Tyr-CLV3p
Method in brief: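 HA-tagged FLS2 was expressed for 6 h in fls2 mesophyll protoplasts (2.5 × 10^5 cells). Pelleted extract (50 μg total protein) was in pH 5.8 MES/KOH binding buffer with MgCl2, NaCl and DTT. Extract was incubated with 100 fmol 125I-Tyr-CLV3p, with or without unlabeled Tyr-CLV3p, for 30 min on ice. Bound label was collected on BSA-blocked glass-fibre filters and gamma-counted. Specific binding = total minus non-specific (10–20 μM unlabeled). Kd came from saturation/Scatchard nonlinear regression and sites per cell from Bmax; s.d., n=3.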

Sequence of FLS2-BAK1 interaction (Q9FL28 24-1173): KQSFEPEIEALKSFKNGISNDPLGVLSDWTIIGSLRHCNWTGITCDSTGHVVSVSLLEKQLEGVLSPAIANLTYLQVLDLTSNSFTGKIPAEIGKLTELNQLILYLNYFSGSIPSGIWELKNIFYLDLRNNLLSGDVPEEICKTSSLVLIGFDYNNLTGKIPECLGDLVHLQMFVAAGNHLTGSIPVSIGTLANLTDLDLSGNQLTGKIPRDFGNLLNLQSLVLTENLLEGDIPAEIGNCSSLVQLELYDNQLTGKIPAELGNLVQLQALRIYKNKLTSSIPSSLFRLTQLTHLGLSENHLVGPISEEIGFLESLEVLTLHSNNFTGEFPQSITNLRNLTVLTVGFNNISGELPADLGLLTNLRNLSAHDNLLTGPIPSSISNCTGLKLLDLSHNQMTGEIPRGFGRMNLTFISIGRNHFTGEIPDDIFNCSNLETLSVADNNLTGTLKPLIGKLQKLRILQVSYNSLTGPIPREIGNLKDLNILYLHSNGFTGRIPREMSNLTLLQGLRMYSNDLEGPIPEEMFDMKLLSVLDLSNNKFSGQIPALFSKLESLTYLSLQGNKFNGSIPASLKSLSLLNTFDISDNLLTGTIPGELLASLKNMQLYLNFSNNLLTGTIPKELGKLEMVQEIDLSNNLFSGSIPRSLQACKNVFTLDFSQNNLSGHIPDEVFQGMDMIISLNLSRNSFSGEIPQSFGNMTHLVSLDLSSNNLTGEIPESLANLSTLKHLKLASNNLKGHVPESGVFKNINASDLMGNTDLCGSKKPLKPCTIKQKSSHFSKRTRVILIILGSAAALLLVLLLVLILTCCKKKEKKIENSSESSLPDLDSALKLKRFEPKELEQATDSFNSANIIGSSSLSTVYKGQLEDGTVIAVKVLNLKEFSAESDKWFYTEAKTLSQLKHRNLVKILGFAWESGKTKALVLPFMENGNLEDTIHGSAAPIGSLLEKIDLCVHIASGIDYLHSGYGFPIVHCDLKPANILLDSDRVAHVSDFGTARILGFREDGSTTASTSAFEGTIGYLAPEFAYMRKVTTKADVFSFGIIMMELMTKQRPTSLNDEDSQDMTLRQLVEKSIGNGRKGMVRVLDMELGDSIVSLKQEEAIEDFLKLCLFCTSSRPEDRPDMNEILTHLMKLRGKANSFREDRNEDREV
Sequence of FLS2-BAK1 interaction (Q94F62 26-615 partner): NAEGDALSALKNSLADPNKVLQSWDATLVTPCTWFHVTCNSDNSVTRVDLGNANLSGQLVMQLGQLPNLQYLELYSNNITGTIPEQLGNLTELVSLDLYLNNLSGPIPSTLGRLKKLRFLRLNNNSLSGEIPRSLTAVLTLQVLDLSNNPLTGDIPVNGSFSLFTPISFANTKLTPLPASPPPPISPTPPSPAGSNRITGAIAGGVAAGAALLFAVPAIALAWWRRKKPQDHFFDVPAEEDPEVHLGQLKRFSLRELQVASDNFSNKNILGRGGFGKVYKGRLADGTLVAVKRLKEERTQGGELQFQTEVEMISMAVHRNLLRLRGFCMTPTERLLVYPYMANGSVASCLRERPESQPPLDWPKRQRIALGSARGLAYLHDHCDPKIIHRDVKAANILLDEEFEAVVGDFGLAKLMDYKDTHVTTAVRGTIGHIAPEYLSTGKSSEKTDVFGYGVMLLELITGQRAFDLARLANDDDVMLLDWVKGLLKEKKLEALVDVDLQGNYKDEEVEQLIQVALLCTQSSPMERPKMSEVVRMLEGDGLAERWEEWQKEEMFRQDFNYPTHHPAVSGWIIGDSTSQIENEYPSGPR
T1 sequence (Q9FL28 24-1173): as the sequence (Q9FL28 24-1173) above

## RTVP^hSGP^hDPLH [ΔCLV3p]
Endogenous MPK3 and MPK6; Fig. 1a, data not shown
  activating or blocking FLS2 signalling: ineffective in activating or blocking FLS2 signalling

## RQVP^hTGSDPLHH [CLE40p, reference compound]
pWUS::GUS
  repression of pWUS::GUS reporter: repression of WUSCHEL (WUS)
FRK1, WRKY29 and WRKY30
  flg22 early marker gene activation: did not promote
SAM
  SAM growth arrest: triggered the growth arrest of SAM
Arabidopsis seedlings; 6 or 8 days
  root growth: root growth inhibition

## QRLSTGSRINSAKDDAAGLQ [flg22-Δ2]
FLS2 [1]
  competition with ^125I-Tyr-CLV3p for specific binding to FLS2: could be competed
FLS2-BAK1 interaction
  block of flg22- and CLV3p-triggered FLS2-BAK1 interaction: effectively competed with and blocked flg22 and CLV3p signalling
FLS2-BAK1 interaction; listed as Flg22-Δ2
  block of flg22- and CLV3p-triggered FLS2-BAK1 interaction: blocks CLV3p and flg22 signalling

## RTVP^hSGP^hDPLHH [CLV3p]
pWUS::GUS
  repression of pWUS::GUS reporter: repression of a sensitive pWUS::GUS reporter; also recorded: represses pWUS::GUS expression
FLS2 [1]
  competition with ^125I-Tyr-CLV3p for specific binding to FLS2: could be competed
[2]; 1 nM flg22 or 1 μM CLV3p for 1 h, WT and mutant seedlings
  immune marker gene activation in the SAM: in WT, clv1-1, clv2-1 but not fls2-24
[2]; clv3-2 seedlings treated with 0-100 nM CLV3p for 1 h
  exogenous CLV3p needed for complementation of clv3-2 for immune marker gene expression in the SAM: nM range
WUS
  repression of WUS in the SAM: only in the SAM of WT and fls2-24, but not clv1-1 and clv2-1
FRK1, WRKY29 and WRKY30
  flg22 early marker gene activation: activated similar early marker genes; also recorded: triggers flg22 marker gene activation
Endogenous MPK3 and MPK6; protoplasts, 1 μM CLV3p, 1 μM ΔCLV3p or 100 nM flg22 for 10 min
  MAPK activation: activated similar MAPK activities
FLS2-BAK1 interaction; CLV3p, 10 min
  concentration of equal potency in peptide titration, FLS2 and BAK1 co-IP: 1000 nM
SAM
  SAM growth arrest: very active in triggering the typical SAM arrest; also recorded: suppresses the SAM in Col-0 and fls2 plants
Arabidopsis seedlings; Col-0 and Ler WT seedlings, flg22 1, 10 nM or CLV3p 1 μM, 6 or 8 days
  shoot growth: did not inhibit shoot growth
Arabidopsis seedlings; 6 or 8 days
  root growth: caused stronger root growth arrest
Arabidopsis seedlings; clv2-1 seedlings, CLV3p 1 μM
  root growth arrest in the clv2-1 mutant: abolished
Arabidopsis seedlings; fls2 and fls2-24 seedlings, flg22 1, 10 nM or CLV3p 1 μM
  growth effect in two independent fls2 mutants: retained

## YRTVP^hSGP^hDPLHH [Tyr-CLV3p]
FLS2 [1]
  competition with ^125I-Tyr-CLV3p for specific binding to FLS2: could be competed

## CC(C)C[C@H](NC(=O)[C@@H]1CCCN1C(=O)[C@H](CC(=O)O)NC(=O)[C@@H]1C[C@@H](O)CN1C(=O)CNC(=O)[C@H](CO)NC(=O)[C@@H]1C[C@@H](O)CN1C(=O)[C@@H](NC(=O)[C@@H](NC(=O)[C@H](CCCNC(=N)N)NC(=O)[C@@H](N)Cc1ccc(O)c(I)c1)[C@@H](C)O)C(C)C)C(=O)N[C@@H](Cc1c[nH]cn1)C(=O)N[C@@H](Cc1c[nH]cn1)C(=O)O [^125I-Tyr-CLV3p] (H-[Tyr(3-I)]RTV[Hyp]SG[Hyp]DPLHH-OH; N-terminus and C-terminus assumed)
FLS2 [3]
  Kd: 34.7 nM
FLS2 [3]; estimated from Bmax and 50 ug protein from 2.5 × 10^5 cells, total cell extracts
  binding sites per cell: 6.36 × 10^4 binding sites per cell
FLS2 [3]; wild-type FLS2 expressed in null fls2 protoplasts, non-specific binding with 20 μM unlabeled Tyr-CLV3p, n=3
  specific binding of ^125I-Tyr-CLV3p: showed specific binding; also recorded: specifically binds to FLS2
